From ChEMBL document CHEMBL2057112, “Enamino-oxindole HIV protease inhibitors” (Bioorg Med Chem Lett, 2012)

Tested on: not listed separately
Assay: Inhibition of wild type Human immunodeficiency virus protease expressed in Escherichia coli using ArgGlu(EDANS)SerGlnAsnTyrProIleValGlnLys(DABCYL)Arg as substrate preincubated with compound for 0.5 to 1 min measured by fluorometric analysis at pH 6.5
Conditions: not given

SMILES | Ki [nM]
CC(C)CN(C[C@@H](O)[C@H](Cc1ccccc1)NC(=O)O[C@H]1CO[C@H]2OCC[C@H]21)S(=O)(=O)c1ccc2c(c1)C(=CNCC(C)(C)C)C(=O)N2 (mixture of isomers) | < 0.1
CC(C)CN(C[C@@H](O)[C@H](Cc1ccccc1)NC(=O)O[C@H]1CO[C@H]2OCC[C@H]21)S(=O)(=O)c1ccc2c(c1)C(=CNC1CCC1)C(=O)N2 (mixture of isomers) | < 0.1
COC(=O)N[C@H](C(=O)N[C@@H](Cc1ccccc1)[C@@H](O)CN(Cc1ccc(-c2ccccn2)cc1)NC(=O)[C@@H](NC(=O)OC)C(C)(C)C)C(C)(C)C [ATAZANAVIR] | < 0.1

Tested on: not listed separately
Assay: Inhibition of Human immunodeficiency virus protease M8 mutant expressed in Escherichia coli using ArgGlu(EDANS)SerGlnAsnTyrProIleValGlnLys(DABCYL)Arg as substrate preincubated with compound for 0.5 to 1 min measured by fluorometric analysis at pH 6.5
Conditions: not given

SMILES | Ki [nM]
COC(=O)N[C@H](C(=O)N[C@@H](Cc1ccccc1)[C@@H](O)CN(Cc1ccc(-c2ccccn2)cc1)NC(=O)[C@@H](NC(=O)OC)C(C)(C)C)C(C)(C)C [ATAZANAVIR] | 2.8

Tested on: not listed separately
Assay: Inhibition of Human immunodeficiency virus protease M9 mutant expressed in Escherichia coli using ArgGlu(EDANS)SerGlnAsnTyrProIleValGlnLys(DABCYL)Arg as substrate preincubated with compound for 0.5 to 1 min measured by fluorometric analysis at pH 6.5
Conditions: not given

SMILES | Ki [nM]
CC(C)CN(C[C@@H](O)[C@H](Cc1ccccc1)NC(=O)O[C@H]1CO[C@H]2OCC[C@H]21)S(=O)(=O)c1ccc2c(c1)C(=CNCC(C)(C)C)C(=O)N2 (mixture of isomers) | < 0.3
CC(C)CN(C[C@@H](O)[C@H](Cc1ccccc1)NC(=O)O[C@H]1CO[C@H]2OCC[C@H]21)S(=O)(=O)c1ccc2c(c1)C(=CNC1CCC1)C(=O)N2 (mixture of isomers) | < 0.3
COC(=O)N[C@H](C(=O)N[C@@H](Cc1ccccc1)[C@@H](O)CN(Cc1ccc(-c2ccccn2)cc1)NC(=O)[C@@H](NC(=O)OC)C(C)(C)C)C(C)(C)C [ATAZANAVIR] | 84

Tested on: not listed separately
Assay: Inhibition of Human immunodeficiency virus protease M10 mutant expressed in Escherichia coli using ArgGlu(EDANS)SerGlnAsnTyrProIleValGlnLys(DABCYL)Arg as substrate preincubated with compound for 0.5 to 1 min measured by fluorometric analysis at pH 6.5
Conditions: not given

SMILES | Ki [nM]
CC(C)CN(C[C@@H](O)[C@H](Cc1ccccc1)NC(=O)O[C@H]1CO[C@H]2OCC[C@H]21)S(=O)(=O)c1ccc2c(c1)C(=CNCC(C)(C)C)C(=O)N2 (mixture of isomers) | < 1
CC(C)CN(C[C@@H](O)[C@H](Cc1ccccc1)NC(=O)O[C@H]1CO[C@H]2OCC[C@H]21)S(=O)(=O)c1ccc2c(c1)C(=CNC1CCC1)C(=O)N2 (mixture of isomers) | 1.2
COC(=O)N[C@H](C(=O)N[C@@H](Cc1ccccc1)[C@@H](O)CN(Cc1ccc(-c2ccccn2)cc1)NC(=O)[C@@H](NC(=O)OC)C(C)(C)C)C(C)(C)C [ATAZANAVIR] | 171

Tested on: Human immunodeficiency virus 1
Assay: Antiviral activity against Human immunodeficiency virus 1 HXB2 expressing wild type protease infected in human MT4 cells after 5 days by MTT assay
Type: functional, organism-based
Conditions: Human immunodeficiency virus 1, HXB2, MT4, 120 h

SMILES | IC50 [nM]
CC(C)CN(C[C@@H](O)[C@H](Cc1ccccc1)NC(=O)O[C@H]1CO[C@H]2OCC[C@H]21)S(=O)(=O)c1ccc2c(c1)C(=CNCC(C)(C)C)C(=O)N2 (mixture of isomers) | 4.5
CC(C)CN(C[C@@H](O)[C@H](Cc1ccccc1)NC(=O)O[C@H]1CO[C@H]2OCC[C@H]21)S(=O)(=O)c1ccc2c(c1)C(=CNC1CCC1)C(=O)N2 (mixture of isomers) | 17
COC(=O)N[C@H](C(=O)N[C@@H](Cc1ccccc1)[C@@H](O)CN(Cc1ccc(-c2ccccn2)cc1)NC(=O)[C@@H](NC(=O)OC)C(C)(C)C)C(C)(C)C [ATAZANAVIR] | 3.5

Tested on: Human immunodeficiency virus 1
Assay: Antiviral activity against Human immunodeficiency virus 1 HXB2 expressing protease M8 mutant infected in human MT4 cells after 5 days by MTT assay
Type: functional, organism-based
Conditions: Human immunodeficiency virus 1, HXB2, MT4, 120 h

SMILES | IC50 [nM]
CC(C)CN(C[C@@H](O)[C@H](Cc1ccccc1)NC(=O)O[C@H]1CO[C@H]2OCC[C@H]21)S(=O)(=O)c1ccc2c(c1)C(=CNCC(C)(C)C)C(=O)N2 (mixture of isomers) | 13
CC(C)CN(C[C@@H](O)[C@H](Cc1ccccc1)NC(=O)O[C@H]1CO[C@H]2OCC[C@H]21)S(=O)(=O)c1ccc2c(c1)C(=CNC1CCC1)C(=O)N2 (mixture of isomers) | 30
COC(=O)N[C@H](C(=O)N[C@@H](Cc1ccccc1)[C@@H](O)CN(Cc1ccc(-c2ccccn2)cc1)NC(=O)[C@@H](NC(=O)OC)C(C)(C)C)C(C)(C)C [ATAZANAVIR] | 750

Tested on: Human immunodeficiency virus 1
Assay: Antiviral activity against Human immunodeficiency virus 1 HXB2 expressing protease M9 mutant infected in human MT4 cells after 5 days by MTT assay
Type: functional, organism-based
Conditions: Human immunodeficiency virus 1, HXB2, MT4, 120 h

SMILES | IC50 [nM]
CC(C)CN(C[C@@H](O)[C@H](Cc1ccccc1)NC(=O)O[C@H]1CO[C@H]2OCC[C@H]21)S(=O)(=O)c1ccc2c(c1)C(=CNCC(C)(C)C)C(=O)N2 (mixture of isomers) | 9.5
CC(C)CN(C[C@@H](O)[C@H](Cc1ccccc1)NC(=O)O[C@H]1CO[C@H]2OCC[C@H]21)S(=O)(=O)c1ccc2c(c1)C(=CNC1CCC1)C(=O)N2 (mixture of isomers) | 31
COC(=O)N[C@H](C(=O)N[C@@H](Cc1ccccc1)[C@@H](O)CN(Cc1ccc(-c2ccccn2)cc1)NC(=O)[C@@H](NC(=O)OC)C(C)(C)C)C(C)(C)C [ATAZANAVIR] | 2500

Tested on: Human immunodeficiency virus 1
Assay: Antiviral activity against Human immunodeficiency virus 1 HXB2 expressing protease M10 mutant infected in human MT4 cells after 5 days by MTT assay
Type: functional, organism-based
Conditions: Human immunodeficiency virus 1, HXB2, MT4, 120 h

SMILES | IC50 [nM]
CC(C)CN(C[C@@H](O)[C@H](Cc1ccccc1)NC(=O)O[C@H]1CO[C@H]2OCC[C@H]21)S(=O)(=O)c1ccc2c(c1)C(=CNCC(C)(C)C)C(=O)N2 (mixture of isomers) | 27
CC(C)CN(C[C@@H](O)[C@H](Cc1ccccc1)NC(=O)O[C@H]1CO[C@H]2OCC[C@H]21)S(=O)(=O)c1ccc2c(c1)C(=CNC1CCC1)C(=O)N2 (mixture of isomers) | 115
COC(=O)N[C@H](C(=O)N[C@@H](Cc1ccccc1)[C@@H](O)CN(Cc1ccc(-c2ccccn2)cc1)NC(=O)[C@@H](NC(=O)OC)C(C)(C)C)C(C)(C)C [ATAZANAVIR] | 3300

Tested on: Human immunodeficiency virus 1
Assay: Antiviral activity against Human immunodeficiency virus 1 HXB2 expressing protease M3 mutant infected in human MT4 cells after 5 days by MTT assay
Type: functional, organism-based
Conditions: Human immunodeficiency virus 1, HXB2, MT4, 120 h
Method in brief: (§1)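 MT-4 cells (AIDS Research and Reference Reagent Program) exposed to 50% tissue culture infective doses (TCID₅₀) of virus with various concentrations of test compound for 5 days. MTT solution then added and absorbance measured. Mutant strains carry 10–17 resistance mutations with phenotypic resistance to marketed PIs; all include I84V except M7. IC₅₀ reported.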

SMILES | IC50 [nM]
CC(C)CN(C[C@@H](O)[C@H](Cc1ccccc1)NC(=O)O[C@H]1CO[C@H]2OCC[C@H]21)S(=O)(=O)c1ccc2c(c1)C(=CNCC(C)(C)C)C(=O)N2 (mixture of isomers) | 8
CC(C)CN(C[C@@H](O)[C@H](Cc1ccccc1)NC(=O)O[C@H]1CO[C@H]2OCC[C@H]21)S(=O)(=O)c1ccc2c(c1)C(=CNC1CCC1)C(=O)N2 (mixture of isomers) | 31
COC(=O)N[C@H](C(=O)N[C@@H](Cc1ccccc1)[C@@H](O)CN(Cc1ccc(-c2ccccn2)cc1)NC(=O)[C@@H](NC(=O)OC)C(C)(C)C)C(C)(C)C [ATAZANAVIR] | 350

Tested on: Human immunodeficiency virus 1
Assay: Antiviral activity against Human immunodeficiency virus 1 HXB2 expressing protease M4 mutant infected in human MT4 cells after 5 days by MTT assay
Type: functional, organism-based
Conditions: Human immunodeficiency virus 1, HXB2, MT4, 120 h
Method in brief: as §1

SMILES | IC50 [nM]
CC(C)CN(C[C@@H](O)[C@H](Cc1ccccc1)NC(=O)O[C@H]1CO[C@H]2OCC[C@H]21)S(=O)(=O)c1ccc2c(c1)C(=CNCC(C)(C)C)C(=O)N2 (mixture of isomers) | 8.8
CC(C)CN(C[C@@H](O)[C@H](Cc1ccccc1)NC(=O)O[C@H]1CO[C@H]2OCC[C@H]21)S(=O)(=O)c1ccc2c(c1)C(=CNC1CCC1)C(=O)N2 (mixture of isomers) | 36
COC(=O)N[C@H](C(=O)N[C@@H](Cc1ccccc1)[C@@H](O)CN(Cc1ccc(-c2ccccn2)cc1)NC(=O)[C@@H](NC(=O)OC)C(C)(C)C)C(C)(C)C [ATAZANAVIR] | 600

Tested on: Human immunodeficiency virus 1
Assay: Antiviral activity against Human immunodeficiency virus 1 HXB2 expressing protease M5 mutant infected in human MT4 cells after 5 days by MTT assay
Type: functional, organism-based
Conditions: Human immunodeficiency virus 1, HXB2, MT4, 120 h
Method in brief: as §1

SMILES | IC50 [nM]
CC(C)CN(C[C@@H](O)[C@H](Cc1ccccc1)NC(=O)O[C@H]1CO[C@H]2OCC[C@H]21)S(=O)(=O)c1ccc2c(c1)C(=CNCC(C)(C)C)C(=O)N2 (mixture of isomers) | 7
CC(C)CN(C[C@@H](O)[C@H](Cc1ccccc1)NC(=O)O[C@H]1CO[C@H]2OCC[C@H]21)S(=O)(=O)c1ccc2c(c1)C(=CNC1CCC1)C(=O)N2 (mixture of isomers) | 33
COC(=O)N[C@H](C(=O)N[C@@H](Cc1ccccc1)[C@@H](O)CN(Cc1ccc(-c2ccccn2)cc1)NC(=O)[C@@H](NC(=O)OC)C(C)(C)C)C(C)(C)C [ATAZANAVIR] | 280

Tested on: Human immunodeficiency virus 1
Assay: Antiviral activity against Human immunodeficiency virus 1 HXB2 expressing protease M6 mutant infected in human MT4 cells after 5 days by MTT assay
Type: functional, organism-based
Conditions: Human immunodeficiency virus 1, HXB2, MT4, 120 h
Method in brief: as §1

SMILES | IC50 [nM]
CC(C)CN(C[C@@H](O)[C@H](Cc1ccccc1)NC(=O)O[C@H]1CO[C@H]2OCC[C@H]21)S(=O)(=O)c1ccc2c(c1)C(=CNCC(C)(C)C)C(=O)N2 (mixture of isomers) | 6
CC(C)CN(C[C@@H](O)[C@H](Cc1ccccc1)NC(=O)O[C@H]1CO[C@H]2OCC[C@H]21)S(=O)(=O)c1ccc2c(c1)C(=CNC1CCC1)C(=O)N2 (mixture of isomers) | 32
COC(=O)N[C@H](C(=O)N[C@@H](Cc1ccccc1)[C@@H](O)CN(Cc1ccc(-c2ccccn2)cc1)NC(=O)[C@@H](NC(=O)OC)C(C)(C)C)C(C)(C)C [ATAZANAVIR] | 430

Tested on: Human immunodeficiency virus 1
Assay: Antiviral activity against Human immunodeficiency virus 1 HXB2 expressing protease M7 mutant infected in human MT4 cells after 5 days by MTT assay
Type: functional, organism-based
Conditions: Human immunodeficiency virus 1, HXB2, MT4, 120 h
Method in brief: as §1

SMILES | IC50 [nM]
CC(C)CN(C[C@@H](O)[C@H](Cc1ccccc1)NC(=O)O[C@H]1CO[C@H]2OCC[C@H]21)S(=O)(=O)c1ccc2c(c1)C(=CNCC(C)(C)C)C(=O)N2 (mixture of isomers) | 1.5
CC(C)CN(C[C@@H](O)[C@H](Cc1ccccc1)NC(=O)O[C@H]1CO[C@H]2OCC[C@H]21)S(=O)(=O)c1ccc2c(c1)C(=CNC1CCC1)C(=O)N2 (mixture of isomers) | 7
COC(=O)N[C@H](C(=O)N[C@@H](Cc1ccccc1)[C@@H](O)CN(Cc1ccc(-c2ccccn2)cc1)NC(=O)[C@@H](NC(=O)OC)C(C)(C)C)C(C)(C)C [ATAZANAVIR] | 105
